Screening results: PubChem, several laboratories
Rpn11 inh – Rpn11 (PSMD14) deubiquitinase inhibitors, primary screen, biochemical, fluorescence polarization, uHTS | 26S proteasome non-ATPase regulatory subunit 14 (Homo sapiens), O00487 | human 26S proteasome, Ub4-pepOG fluorescence polarization; 20S core pre-blocked with epoxomicin | inhibition, % at 20 µM | 360,000 compounds, 0.59% hits | AID 588493, 2011;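 active means inhibition at 20 µM, scaled to each plate's controls, above about 33%, limit read from the data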
TPT1 inhibitor – Candida albicans TPT1 enzyme inhibitors, primary screen, biochemical, fluorescence polarization; recombinant caTPT1, FP RNA substrate dephosphorylation; tRNA 2'-phosphotransferase TPT1 (Candida albicans SC5314); AID 1962, 2009; inhibition, % at 5 µM; 300,000 compounds, 0.81% hits;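 active means inhibition above the mean of all tested compounds plus 3 SD, set per screening campaign, cut at about 24% in these data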;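 further: plate controls were DMSO alone for no effect and ferristatin control at 100 nM for full effect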
HNF4A DNA FP – change in binding of human HNF4A to DNA, primary screen, biochemical, fluorescence polarization, FITC-DNA; AID 1224865, 2016; activity change, % at 10 µM; Hepatocyte nuclear factor 4-alpha (Homo sapiens), P41235; 1 h; 360,000 compounds, 0.3% hits; in the data active means activity change above about 30%, passing the limit was not always enough
Target sequence (P41235 whole entry, looked up): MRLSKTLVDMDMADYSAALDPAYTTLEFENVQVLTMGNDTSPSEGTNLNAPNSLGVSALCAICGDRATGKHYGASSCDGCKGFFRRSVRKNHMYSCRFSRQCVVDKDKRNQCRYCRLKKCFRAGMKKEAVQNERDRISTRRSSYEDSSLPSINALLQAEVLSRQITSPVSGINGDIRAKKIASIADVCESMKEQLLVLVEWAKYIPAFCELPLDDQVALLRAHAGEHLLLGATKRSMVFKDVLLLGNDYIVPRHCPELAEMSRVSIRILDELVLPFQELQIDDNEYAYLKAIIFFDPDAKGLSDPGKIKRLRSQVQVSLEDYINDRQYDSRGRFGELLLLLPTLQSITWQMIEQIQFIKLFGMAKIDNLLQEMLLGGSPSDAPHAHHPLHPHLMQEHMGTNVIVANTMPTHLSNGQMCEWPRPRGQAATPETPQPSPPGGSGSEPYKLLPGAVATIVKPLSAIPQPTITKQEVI
CSN deneddyl inh – inhibitors of CSN-mediated cullin deneddylation, primary screen, biochemical, fluorescence polarization, uHTS; Purified CSN, SCF-Nedd8-OG deneddylation; AID 651999, 2013; inhibition, % at 12.5 µM; COP9 signalosome complex subunit 5 (Homo sapiens), Q92905; 360,000 compounds, 0.38% hits;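 active means pattern-corrected inhibition above about 35%, with an unprinted fluorescence ratio check between 0.5 and 1.5, limit read from the data, passing the limit was not always enough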;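 further: 0% = enzyme with substrate and 100% = substrate without enzyme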
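Assay system: HEK293T-derived human Csn5 enzyme; quantity: 0.24 nM enzyme; medium: Tris/NaCl/DTT buffer, pH 7.5; also added: substrate SCFSkp2-Nedd8OG, 10 nM; doses: 12.5 µM compound; schedule: 90 min reaction at room temperature; signal: FP; read-out: % inhibition of substrate cleavage by Csn5; benchmarks: substrate-only high control, full reaction low control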
IDE cell activ – human IDE activators in live cells, primary screen, fluorescence polarization, HEK cells, FAbeta-B substrate. Insulin-degrading enzyme (Homo sapiens), P14735. FAbeta-B cleavage; 0% vehicle, 100% cell-free pure enzyme wells. activation, % at 5.96 µM. 340,000 compounds, 0.073% hits. AID 493087, 2011;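 active means activation above the mean of all tested compounds plus 3 SD, set per screening campaign, cut at about 17% in these data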
IDE inh – human IDE inhibitors in live cells, primary screen, fluorescence polarization, HEK cells, FAbetaB substrate | 320,000 compounds, 0.41% hits | AID 434962, 2010 | inhibition, % at 5.59 µM | Insulin-degrading enzyme (Homo sapiens), P14735 | FAbetaB cleavage;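 active means percent inhibition above the average of all tested compounds plus 3 SD, set per screening campaign, cut at about 16% in these data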;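 further: IDE supplied by intact live HEK cells; FP after avidin binding of uncleaved biotin substrate so inhibition keeps polarization high; 0% = DMSO wells and 100% = 60 µM reference IDE inhibitor Ii1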
caTPT1 confirm – Candida albicans TPT1 inhibitors, confirmation, biochemical, fluorescence polarization, triplicate; shares compounds with TPT1 inhibitor; recombinant caTPT1, RNase T1 coupled; inhibition, % at 5 µM; 2,400 compounds, 74% hits; AID 2149, 2009;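 active means inhibition above the primary screen limit, the mean inhibition of all tested compounds plus 3 SD, cut at about 25% in these data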
RNase T1 inh – RNase T1 inhibitors, counter-screen for TPT1 inhibitor project, biochemical, fluorescence polarization. shares compounds with TPT1 inhibitor. RNase T1 cleavage, 1536-well. inhibition, % at 5 µM. 2,400 compounds, 83% hits. AID 2153, 2009;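 active means inhibition above the solvent-only control well mean plus 3 SD, limit set per screening run, cut at about 23% in these data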;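 further: plate controls were DMSO wells with enzyme for no effect and wells without RNase T1 for full effect; inhibitors block cleavage so intact labeled substrate keeps polarization high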
Target sequence (P00651 whole entry, looked up): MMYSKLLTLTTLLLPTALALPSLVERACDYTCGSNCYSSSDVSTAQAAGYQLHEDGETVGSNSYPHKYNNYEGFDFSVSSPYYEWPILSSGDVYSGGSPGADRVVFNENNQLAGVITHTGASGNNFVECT
Starred values were filed as active, the others as inactive; · = not tested or not shown. Shown are actives, neighbours in structure and some others; about 1.7% of the full set was active somewhere.

SMILES	Rpn11 inh	TPT1 inhibitor	HNF4A DNA FP	CSN deneddyl inh	IDE cell activ	IDE inh	caTPT1 confirm	RNase T1 inh
COc1ccc2[nH]c(=O)c(C(c3nnnn3C(C)(C)C)N(Cc3ccco3)CC3CCCO3)cc2c1 (stereo not given)	-4	-4	0	2	3	5	·	·
COC(=O)[C@]12CCCCC=C1N(Cc1ccc3c(c1)OCO3)C(=O)[C@H](CC(=O)NCCCN1CCCC1=O)C2	·	·	2	-4	·	·	·	·
Nc1c([N+](=O)[O-])cc2c3c(cccc13)CC2	-10	·	0	-4	·	·	·	·
N#C/C(=C/c1ccc(Sc2nc3ccccc3[nH]2)o1)c1cccc(Br)c1	2	1	6	-2	4	-6	·	·
N#C/C(=C/c1ccco1)c1nc2ccccc2s1	19	14	4	3	0	11	·	·
COC(=O)c1ccc(C(=O)OC)c(NC(=O)Oc2ccccc2)c1	-9	2	2	-3	2	9	·	·
CCCS(=O)(=O)NC(=O)C1(C)CCCN(C(=O)c2cc(F)cc(F)c2)C1 (stereo not given)	-2	·	-1	3	·	·	·	·
CCOC(=O)C1=C(C)N=c2sc(=Cc3ccc(OCC(=O)O)cc3)c(=O)n2C1c1ccc(SC)cc1 (stereo not given)	45*	·	6	38*	·	·	·	·
CCOC(=O)C(Cc1ccc(O)c([N+](=O)[O-])c1)N1C(=O)c2ccccc2C1=O (stereo not given)	-10	·	1	-1	0	·	·	·
CCOc1ccc(Cn2c(O)cc(=O)[nH]c2=O)cc1	14	39*	1	14	5	2	19	24*
Cc1ccc(/C=C2\CCC3=C2OC(N)=C(C#N)C3c2ccc(C)cc2)cc1 (stereo not given)	·	122*	60	65	-44	56*	121*	112*
CN(C)c1ccc(/C=C2\N=C(C(C)(C)C)OC2=O)cc1	·	117*	11	20	-6	2	129*	140*
O=C(O)Cn1c2ccccc2c2ccccc21	-2	-2	-1	-13	2	-4	·	·
CC1(C(=O)Nc2ccc3c(c2)OCO3)CCN1C(=O)CC1CC1 (stereo not given)	-9	·	-2	1	·	·	·	·
COc1ccc(COCC(O)CN2CCN(S(=O)(=O)c3c(F)cccc3F)CC2)cc1OC (stereo not given)	0	·	-2	-4	1	·	·	·
COc1cccc(Nc2n[nH]c(=S)s2)c1	0	-4	4	-6	-29	11	·	·
CCCCn1nnnc1C1(C)CCC(=O)N1CCOC (stereo not given)	·	·	3	-9	·	·	·	·
O=c1cc(C(F)(F)F)nc(-n2[nH]c3c(c2=O)CCCC3)[nH]1	1	33*	4	3	-2	12	16	28*
Cc1noc(/C=C/c2ccco2)c1S(=O)(=O)N1CCC(C(=O)N(C)Cc2ccccc2)CC1	25	11	-2	5	6	2	·	·
CCCCCCc1cc2cc(C(=O)Nc3ccccc3OC)c(=O)oc2cc1O	-3	-2	1	0	1	1	·	·
CCc1ccc(NC(=S)Nc2cccc3cnccc23)cc1	7	1	-1	38*	-1	-1	·	·
CC(C)C(=O)Nc1ccc(-c2nnc(-c3ccccc3)o2)cc1	9	·	-1	-3	0	·	·	·
CCCc1c(-c2ccc(Cl)cc2)ncn1Cc1cccc(-c2ccccc2)c1	·	·	-3	0	·	·	·	·
CCN(CC)c1ccc(/C=c2/sc3nnc(-c4ccccc4C)n3c2=O)cc1	·	109*	24	-40	-4	8	165*	167*
Cc1ccc(/C=C(\C#N)C(=O)NC(C)C)o1	-1	1	1	-3	4	0	·	·
SMILES	Rpn11 inh	TPT1 inhibitor	HNF4A DNA FP	CSN deneddyl inh	IDE cell activ	IDE inh	caTPT1 confirm	RNase T1 inh
COc1ccc(-c2c(C(=O)c3ccccc3)[nH]c(N)c2C(=O)NC2CC2)cc1OC	·	·	1	-5	·	·	·	·
CCn1c(SCc2nc3sc(C(=O)O)c(C)c3c(=O)[nH]2)nc2ccccc21	30	31*	-1	33	2	5	24*	27*
Cc1ccc(C(=O)/C=C/c2cn(CC(O)CN3CCOCC3)c3ccccc23)cc1 (stereo not given)	·	47*	25	14	1	12	46*	57*
CN(C)c1ccc(/C=c2\sc3n(c2=O)CCCN=3)cc1	·	103*	26	25	-5	12	42*	59*
CN(Cc1ccccc1)C(CNS(=O)(=O)c1ccccc1)c1ccccc1 (stereo not given)	-4	·	0	1	·	·	·	·
COc1ccc(Cn2c(O)cc(=O)[nH]c2=O)cc1	16	26*	0	15	2	-1	21	28*
CCOc1ccccc1N1CCN(c2nc(N)c(C#N)c(CC#N)c2C#N)CC1	20	28*	8	18	-4	8	30*	42*
O=C(O)C(=O)/C(=C\c1cccc(Cl)c1)c1ccc2ccccc2n1	27	30*	0	0	0	2	42*	58*
OCCCNc1ncnc2sc3c(c12)CCN(Cc1ccccc1)C3	27	24*	25	10	-1	-1	49*	64*
COc1cc(/C=C2\SC(c3ccc(C)cc3)=NC2=O)cc(OC)c1OC	·	30*	51*	49*	-21	-1	40*	50*
COc1ccc(/C=C2/SC(c3ccc(C)cc3)=NC2=O)cc1OC	·	112*	101	98	-16	-5	80*	85*
CCOc1ccccc1N1CCN(c2nc3ccccc3nc2C(C#N)C(=O)OC)CC1 (stereo not given)	6	0	1	-4	1	6	·	·
CC(C)(C)c1ccc(/C=C2\Oc3cc(O)ccc3C2=O)cc1	30	30*	11	17	-2	13	67*	72*
